Assay results: ChEMBL document CHEMBL2321850, “Fragment-based discovery of 8-hydroxyquinoline inhibitors of the HIV-1 integrase-lens epithelium-derived growth factor/p75 (IN-LEDGF/p75) interaction” (J Med Chem, 2013)

Key:
[1] = tested on: Human immunodeficiency virus; experiment: Antiviral activity against HIV infected human MT4 cells assessed as decrease of virus-induced cytopathic effect after 72 hrs by MTT assay; format: functional, organism-based; conditions: Human immunodeficiency virus 1, MT4, 72 h
Outline: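 MT-4 cells infected with 100 to 300 CCID50 of HIV (CCID50 from virus-stock titration on MT-4) in presence of fivefold serial compound dilutions; protection from viral cytopathic effect read by MTT; EC50 = concentration giving 50% protection. CC50 in MT-4 cells measured in parallel.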

LNCaP = experiment: Cytotoxicity against human LNCAP cells assessed as inhibition of cell proliferation after 72 hrs by MTT assay; format: cell-based
[2] = tested on: Human immunodeficiency virus 1; experiment: Inhibition of HIV-1 FLAG-6x-His-tagged integrase interaction to FLAG-tagged LEDGF/p75 at 10 uM preincubated for 30 mins prior to LEDGF/p75 addition measured after 60 mins by quenching assay
[3] = Inhibition of HIV-1 His6-tagged integrase interaction to FLAG-tagged LEDGF/p75 preincubated for 30 mins prior to LEDGF/p75 addition measured after 60 mins by alphascreen assay; parameters: species or system Human immunodeficiency virus 1
Outline: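 His6-tagged IN (300 nM final) preincubated with compound (20 µM final) 30 min at 4 °C, then FLAG-LEDGF/p75 (300 nM final) added for 60 min at 4 °C; Ni-chelate donor and anti-FLAG acceptor beads (20 µg/mL each) added, 1 h at 30 °C, light-protected; acceptor-bead emission read.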

[4] = molecular target: T1, Human immunodeficiency virus type 1 integrase (Human immunodeficiency virus 1, UniProt Q7ZJM1); experiment: Inhibition of HIV-1 integrase strand transfer activity
T1 sequence (Q7ZJM1 whole entry): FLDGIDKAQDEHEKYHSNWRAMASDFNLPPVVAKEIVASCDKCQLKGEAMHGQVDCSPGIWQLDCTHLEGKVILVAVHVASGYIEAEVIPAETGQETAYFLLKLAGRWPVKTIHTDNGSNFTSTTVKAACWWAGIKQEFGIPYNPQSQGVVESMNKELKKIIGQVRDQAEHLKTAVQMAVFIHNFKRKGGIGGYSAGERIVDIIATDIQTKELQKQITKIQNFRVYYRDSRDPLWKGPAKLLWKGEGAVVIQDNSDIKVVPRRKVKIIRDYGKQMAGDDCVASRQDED

[5] = molecular target: T1, Human immunodeficiency virus type 1 integrase; experiment: Inhibition of HIV-1 integrase 3'-processing activity
MT4 = experiment: Cytotoxicity against human MT4 cells assessed as cell viability after 72 hrs by MTT assay; format: cell-based; conditions: mt4, 72 h
Outline: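 MT-4 cells exposed to fivefold serial dilutions of compound run in parallel with the antiviral MTT cytopathic-effect assay; CC50 taken as the concentration killing 50% of MT-4 cells.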

| SMILES | EC50 [1] | CC50 (LNCaP) | inhibition [2] | IC50 [3] | IC50 [4] | IC50 [5] | CC50 (MT4) |
| --- | --- | --- | --- | --- | --- | --- | --- |
| COc1ccc(C(NC(C)=O)c2cc([N+](=O)[O-])c3cccnc3c2O)cc1OC (stereo not given) | > 42 µM | > 10 µM | < 50% | 3.9 µM | > 20 µM | > 20 µM | 42 µM |
| CCC(=O)NC(c1ccc(OC)cc1)c1cc([N+](=O)[O-])c2cccnc2c1O (stereo not given) | > 10 µM | > 10 µM | < 50% | 2.6 µM | > 20 µM | > 20 µM | 10 µM |
| CCC(=O)NC(c1ccc(OC)c(OC)c1)c1cc(Cl)c2cccnc2c1O (stereo not given) | – | 3 µM | < 50% | 4 µM | > 20 µM | > 20 µM | – |
| CCOC(=O)C1CCCN(Cc2ccc(O)c3ncccc23)C1 (stereo not given) | > 9 µM | > 10 µM | < 50% | 2 µM | > 20 µM | > 20 µM | 9 µM |
| Oc1ccc(Cl)c2cccnc12 [CLOXYQUIN] | – | 5 µM | < 50% | 3.6 µM | > 20 µM | > 20 µM | – |
| Oc1c(Cl)cc(Cl)c2cccnc12 [CHLOROXINE] | – | 2.5 µM | < 50% | 4.3 µM | > 20 µM | > 20 µM | – |
| CCN1CCN(Cc2ccc(O)c3ncccc23)CC1 | > 42 µM | > 10 µM | < 50% | 1.2 µM | > 20 µM | > 20 µM | 42 µM |
| Cc1cccc(NCc2ccc(O)c3ncccc23)n1 | > 2 µM | > 10 µM | < 50% | 2.8 µM | > 20 µM | > 20 µM | 2 µM |
| Oc1ccc(CNc2cccc(C(F)(F)F)c2)c2cccnc12 | > 10 µM | > 10 µM | < 50% | 2.9 µM | > 20 µM | > 20 µM | 10 µM |
| CCC(=O)NC(c1ccccc1OC)c1ccc2cccnc2c1O (stereo not given) | – | 0.58 µM | < 50% | 2 µM | > 20 µM | > 20 µM | – |
| Oc1ccccc1C(Nc1nccs1)c1ccc2cccnc2c1O (stereo not given) | – | 2.4 µM | < 50% | 4.7 µM | > 20 µM | > 20 µM | – |
| COc1cccc(C(NC(C)=O)c2ccc3cccnc3c2O)c1 (stereo not given) | – | 0.58 µM | < 50% | 2 µM | > 20 µM | > 20 µM | – |
| Cc1cccc(NCc2ccc(O)c3ncccc23)c1C | > 13 µM | > 10 µM | < 50% | 3 µM | > 20 µM | > 20 µM | 13 µM |
| CCOc1ccc(NCc2ccc(O)c3ncccc23)cc1 | > 11 µM | > 10 µM | < 50% | 4 µM | > 20 µM | > 20 µM | 11 µM |
| Oc1ccc(CNc2ccccc2F)c2cccnc12 | > 9 µM | > 10 µM | < 50% | 3.7 µM | > 20 µM | > 20 µM | 9 µM |
| Oc1ccc(CN2CCN(Cc3ccccc3)CC2)c2cccnc12 | > 11 µM | > 10 µM | < 50% | 2.2 µM | > 20 µM | > 20 µM | 11 µM |

| SMILES | EC50 [1] | CC50 (LNCaP) | inhibition [2] | IC50 [3] | IC50 [4] | IC50 [5] | CC50 (MT4) |
| --- | --- | --- | --- | --- | --- | --- | --- |
| CCC(=O)NC(c1ccco1)c1cc(Cl)c2cccnc2c1O (stereo not given) | – | 0.72 µM | < 50% | 4 µM | > 20 µM | > 20 µM | – |
| Oc1ccc(CNc2ccc(C(F)(F)F)cc2)c2cccnc12 | > 9 µM | > 10 µM | < 50% | 2.1 µM | > 20 µM | > 20 µM | 9 µM |
| CCOC(=O)N1CCN(Cc2ccc(O)c3ncccc23)CC1 | > 9 µM | > 10 µM | < 50% | 1.5 µM | > 20 µM | > 20 µM | 9 µM |
| CN1CCN(Cc2ccc(O)c3ncccc23)CC1 | > 35 µM | > 10 µM | < 50% | 0.8 µM | > 20 µM | > 20 µM | 35 µM |
| CCCC(=O)NC(c1ccc(OC)cc1)c1ccc2cccnc2c1O (stereo not given) | – | 0.62 µM | < 50% | 4 µM | > 20 µM | > 20 µM | – |
| Oc1ccc(Cc2ccc(O)c3ncccc23)c2cccnc12 | – | 0.1 µM | < 50% | 2 µM | > 20 µM | > 20 µM | – |
| COc1cccc(NCc2ccc(O)c3ncccc23)c1 | – | 5 µM | < 50% | 3.2 µM | > 20 µM | > 20 µM | – |
| CCCC(=O)NC(c1ccccc1)c1ccc2cccnc2c1O (stereo not given) | – | 0.68 µM | < 50% | 1.4 µM | > 20 µM | > 20 µM | – |
| Cc1cccnc1NCc1ccc(O)c2ncccc12 | > 11 µM | > 10 µM | < 50% | 3.5 µM | > 20 µM | > 20 µM | 11 µM |
| CCOCc1ccc(O)c2ncccc12 | – | 2 µM | < 50% | 2.4 µM | > 20 µM | > 20 µM | – |
| Cc1cccc(NCc2ccc(O)c3ncccc23)c1 | > 9 µM | > 10 µM | < 50% | 4 µM | > 20 µM | > 20 µM | 9 µM |
| Oc1ccc(CN2CCN(c3ccccc3)CC2)c2cccnc12 | – | 5 µM | < 50% | 2.1 µM | > 20 µM | > 20 µM | – |
| CCC(=O)NC(c1cccs1)c1cc([N+](=O)[O-])c2cccnc2c1O (stereo not given) | – | 5 µM | < 50% | 3.5 µM | > 20 µM | > 20 µM | – |
| CCOC(=O)C1CCN(Cc2ccc(O)c3ncccc23)CC1 | – | > 10 µM | < 50% | 2.2 µM | > 20 µM | > 20 µM | – |
| CC(=O)NC(c1ccc(N(C)C)cc1)c1cc(Cl)c2cccnc2c1O (stereo not given) | – | 0.62 µM | < 50% | 4 µM | > 20 µM | > 20 µM | – |
| CC(=O)NC(c1ccccc1)c1cc(Cl)c2cccnc2c1O (stereo not given) | – | 0.74 µM | < 50% | 3 µM | > 20 µM | > 20 µM | – |
